Assay results published in ChEMBL document CHEMBL4689842, “EUbOPEN Chemogenomics Library wave 1” (2021).

Tested on: U2OS
Test: Multiplex assay against U2OS
Type: toxicity, cell-based
Conditions: human
Procedure, shortened: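 Four dyes were applied at seeding to live cells: Hoechst33342, BioTracker Green Microtubule Cytoskeleton Dye, MitoTracker Red and Annexin V Alexa Fluor 680. Imaging after compound addition used a CQ1 microscope at 37°C and 5% CO2. CellPathfinder machine-learning gating then sorted cells into Hoechst high-intensity objects or normal cells, normal cells into healthy, pyknosed or fragmented nuclei, and pyknosed cells into mitotic or apoptotic, with tubulin, mitochondrial-mass and membrane-permeability phenotypes given as per cents of healthy-nucleus cells.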

[1] = 12 h, 1 µM, compound concentration 1 uM, replicate 1
[2] = 12 h, 1 µM, compound concentration 1 uM, replicate 2
[3] = 12 h, 10 µM, compound concentration 10 uM, replicate 1
[4] = 12 h, 10 µM, compound concentration 10 uM, replicate 2
[5] = 24 h, 1 µM, compound concentration 1 uM, replicate 1
[6] = 24 h, 1 µM, compound concentration 1 uM, replicate 2
[7] = 24 h, 10 µM, compound concentration 10 uM, replicate 1
[8] = 24 h, 10 µM, compound concentration 10 uM, replicate 2
[9] = 48 h, 1 µM, compound concentration 1 uM, replicate 1
[10] = 48 h, 1 µM, compound concentration 1 uM, replicate 2
[11] = 48 h, 10 µM, compound concentration 10 uM, replicate 1
[12] = 48 h, 10 µM, compound concentration 10 uM, replicate 2

`CC(=O)c1cc(-c2cc(C(=O)NC3CC3)ccc2C)c2ncccn12` was tested, and the “Population Apoptotic (%)” value [1] was 42%, the “Population Fragmented Nuclei (%)” value [1] was 6% and the “Population Healthy Nuclei (%)” value [1] was 84%. The “Population Hoechst High Intensity Objects (%)” value [1] was 5%, the “Population Membrane Permeable-Phenotype (%)” value [1] was 9% and the “Population Mitochondria Different-Phenotype (%)” value [1] was 8%. The “Population Mitotic Cells (%)” value [1] was 57%, the “Population Normal (%)” value [1] was 94% and the “Population Pyknosed Nuclei (%)” value [1] was 8%. The “Population Tubulin-Different-Phenotype (%)” value [1] was 14%, the “Total Cell Count” value [1] was 108 and the “Population Apoptotic (%)” value [2] was 66%. For the same molecule, the “Population Fragmented Nuclei (%)” value [2] was 8%, the “Population Healthy Nuclei (%)” value [2] was 85% and the “Population Hoechst High Intensity Objects (%)” value [2] was 7%. For the same molecule, the “Population Membrane Permeable-Phenotype (%)” value [2] was 2%, the “Population Mitochondria Different-Phenotype (%)” value [2] was 7% and the “Population Mitotic Cells (%)” value [2] was 33%. The “Population Normal (%)” value [2] was 92%, the “Population Pyknosed Nuclei (%)” value [2] was 6% and the “Population Tubulin-Different-Phenotype (%)” value [2] was 19%. The “Total Cell Count” value [2] was 73, the “Population Apoptotic (%)” value [3] was 43% and the “Population Fragmented Nuclei (%)” value [3] was 7%. The “Population Healthy Nuclei (%)” value [3] was 79%, the “Population Hoechst High Intensity Objects (%)” value [3] was 6% and the “Population Membrane Permeable-Phenotype (%)” value [3] was 6%. The “Population Mitochondria Different-Phenotype (%)” value [3] was 9%, the “Population Mitotic Cells (%)” value [3] was 56% and the “Population Normal (%)” value [3] was 93%. The “Population Pyknosed Nuclei (%)” value [3] was 12%, the “Population Tubulin-Different-Phenotype (%)” value [3] was 16% and the “Total Cell Count” value [3] was 169. The “Population Apoptotic (%)” value [4] was 60%, the “Population Fragmented Nuclei (%)” value [4] was 11% and the “Population Healthy Nuclei (%)” value [4] was 84%. The “Population Hoechst High Intensity Objects (%)” value [4] was 4%, the “Population Membrane Permeable-Phenotype (%)” value [4] was 3% and the “Population Mitochondria Different-Phenotype (%)” value [4] was 8%. The “Population Mitotic Cells (%)” value [4] was 40%, the “Population Normal (%)” value [4] was 95% and the “Population Pyknosed Nuclei (%)” value [4] was 5%. The “Population Tubulin-Different-Phenotype (%)” value [4] was 17%, the “Total Cell Count” value [4] was 52 and the “Population Apoptotic (%)” value [5] was 43%. For the same molecule, the “Population Fragmented Nuclei (%)” value [5] was 4%, the “Population Healthy Nuclei (%)” value [5] was 89% and the “Population Hoechst High Intensity Objects (%)” value [5] was 4%. For the same molecule, the “Population Membrane Permeable-Phenotype (%)” value [5] was 6%, the “Population Mitochondria Different-Phenotype (%)” value [5] was 5% and the “Population Mitotic Cells (%)” value [5] was 56%. The “Population Normal (%)” value [5] was 96%, the “Population Pyknosed Nuclei (%)” value [5] was 6% and the “Population Tubulin-Different-Phenotype (%)” value [5] was 17%. For the same molecule, the “Total Cell Count” value [5] was 111, the “Population Apoptotic (%)” value [6] was 0% and the “Population Fragmented Nuclei (%)” value [6] was 3%. For the same molecule, the “Population Healthy Nuclei (%)” value [6] was 91%, the “Population Membrane Permeable-Phenotype (%)” value [6] was 3% and the “Population Mitochondria Different-Phenotype (%)” value [6] was 9%. For the same molecule, the “Population Mitotic Cells (%)” value [6] was 100%, the “Population Normal (%)” value [6] was 95% and the “Population Pyknosed Nuclei (%)” value [6] was 5%. For the same molecule, the “Population Tubulin-Different-Phenotype (%)” value [6] was 12%, the “Total Cell Count” value [6] was 70 and the “Population Apoptotic (%)” value [7] was 25%. For the same molecule, the “Population Fragmented Nuclei (%)” value [7] was 15%, the “Population Healthy Nuclei (%)” value [7] was 66% and the “Population Hoechst High Intensity Objects (%)” value [7] was 2%. For the same molecule, the “Population Membrane Permeable-Phenotype (%)” value [7] was 10%, the “Population Mitochondria Different-Phenotype (%)” value [7] was 5% and the “Population Mitotic Cells (%)” value [7] was 75%. The “Population Normal (%)” value [7] was 97%, the “Population Pyknosed Nuclei (%)” value [7] was 18% and the “Population Tubulin-Different-Phenotype (%)” value [7] was 17%. The “Total Cell Count” value [7] was 250, the “Population Apoptotic (%)” value [8] was 48% and the “Population Fragmented Nuclei (%)” value [8] was 11%. For the same molecule, the “Population Healthy Nuclei (%)” value [8] was 63%, the “Population Membrane Permeable-Phenotype (%)” value [8] was 8% and the “Population Mitochondria Different-Phenotype (%)” value [8] was 12%. The “Population Mitotic Cells (%)” value [8] was 51%, the “Population Pyknosed Nuclei (%)” value [8] was 24% and the “Population Tubulin-Different-Phenotype (%)” value [8] was 18%. The “Total Cell Count” value [8] was 62, the “Population Apoptotic (%)” value [9] was 47% and the “Population Fragmented Nuclei (%)” value [9] was 3%. For the same molecule, the “Population Healthy Nuclei (%)” value [9] was 91%, the “Population Hoechst High Intensity Objects (%)” value [9] was 2% and the “Population Membrane Permeable-Phenotype (%)” value [9] was 3%. The “Population Mitochondria Different-Phenotype (%)” value [9] was 9%, the “Population Mitotic Cells (%)” value [9] was 52% and the “Population Normal (%)” value [9] was 97%. For the same molecule, the “Population Pyknosed Nuclei (%)” value [9] was 5%, the “Population Tubulin-Different-Phenotype (%)” value [9] was 21% and the “Total Cell Count” value [9] was 106. The “Population Apoptotic (%)” value [10] was 16%, the “Population Fragmented Nuclei (%)” value [10] was 2% and the “Population Hoechst High Intensity Objects (%)” value [10] was 3%. The “Population Membrane Permeable-Phenotype (%)” value [10] was 2%, the “Population Mitochondria Different-Phenotype (%)” value [10] was 20% and the “Population Mitotic Cells (%)” value [10] was 83%. The “Population Normal (%)” value [10] was 96%, the “Population Pyknosed Nuclei (%)” value [10] was 6% and the “Population Tubulin-Different-Phenotype (%)” value [10] was 23%. For the same molecule, the “Total Cell Count” value [10] was 67, the “Population Apoptotic (%)” value [11] was 70% and the “Population Fragmented Nuclei (%)” value [11] was 16%. For the same molecule, the “Population Healthy Nuclei (%)” value [11] was 60%, the “Population Hoechst High Intensity Objects (%)” value [11] was 7% and the “Population Membrane Permeable-Phenotype (%)” value [11] was 10%. For the same molecule, the “Population Mitochondria Different-Phenotype (%)” value [11] was 6%, the “Population Mitotic Cells (%)” value [11] was 30% and the “Population Normal (%)” value [11] was 92%. For the same molecule, the “Population Pyknosed Nuclei (%)” value [11] was 22%, the “Population Tubulin-Different-Phenotype (%)” value [11] was 16% and the “Total Cell Count” value [11] was 381. For the same molecule, the “Population Apoptotic (%)” value [12] was 87%, the “Population Fragmented Nuclei (%)” value [12] was 14% and the “Population Healthy Nuclei (%)” value [12] was 73%. The “Population Hoechst High Intensity Objects (%)” value [12] was 4%, the “Population Membrane Permeable-Phenotype (%)” value [12] was 31% and the “Population Mitochondria Different-Phenotype (%)” value [12] was 29%. For the same molecule, the “Population Mitotic Cells (%)” value [12] was 12%, the “Population Normal (%)” value [12] was 95% and the “Population Pyknosed Nuclei (%)” value [12] was 11%. The “Population Tubulin-Different-Phenotype (%)” value [12] was 35% and the “Total Cell Count” value [12] was 93.
